The source made the active and inactive calls. The calls are words filed in the database; no cut-off is given here.
Target: T1, Beta-adrenergic receptor kinase 1 (Homo sapiens) (UniProt P25098)
T1 sequence (whole entry): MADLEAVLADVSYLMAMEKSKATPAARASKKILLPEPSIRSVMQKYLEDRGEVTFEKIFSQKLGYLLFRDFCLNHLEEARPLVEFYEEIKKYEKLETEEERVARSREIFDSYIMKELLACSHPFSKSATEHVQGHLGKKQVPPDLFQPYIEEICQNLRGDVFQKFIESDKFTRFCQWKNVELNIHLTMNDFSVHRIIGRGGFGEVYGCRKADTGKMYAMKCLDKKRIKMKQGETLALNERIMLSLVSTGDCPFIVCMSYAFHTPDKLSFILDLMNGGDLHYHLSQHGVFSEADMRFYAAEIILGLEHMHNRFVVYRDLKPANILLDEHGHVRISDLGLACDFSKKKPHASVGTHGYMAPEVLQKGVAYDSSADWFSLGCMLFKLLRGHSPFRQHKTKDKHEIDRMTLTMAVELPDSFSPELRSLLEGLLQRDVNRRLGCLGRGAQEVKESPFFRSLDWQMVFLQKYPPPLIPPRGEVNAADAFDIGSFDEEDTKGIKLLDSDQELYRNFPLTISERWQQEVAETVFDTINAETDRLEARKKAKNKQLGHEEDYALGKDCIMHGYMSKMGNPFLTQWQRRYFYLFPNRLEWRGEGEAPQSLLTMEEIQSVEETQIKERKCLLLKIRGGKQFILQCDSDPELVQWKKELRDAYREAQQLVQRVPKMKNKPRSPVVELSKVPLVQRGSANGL
Test: Inhibition of Beta-adrenergic receptor kinase 1 at 1 mM (Inactive)
Method in brief: (§1)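 Radiometric assay of βARK1 phosphorylating the intracellular C-terminal domain of human β2-adrenergic receptor (6.7 μM) with 10 mM [γ-32P]ATP (18.5 kBq). Stopped on ice water, then gel electrophoresis and imaging-plate readout of radioactivity. Inhibition % taken against control and background.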

Row | SMILES | inhibition
1 | C/C(CCS(=O)(=O)c1ccccc1)=N\OC/C=C/Cl | inactive
2 | CCCCCCCCCCCCCCCCN(C)c1ccc(S(C)(=O)=O)cc1N | inactive
3 | CC(C)Sc1nc2sccn2c1/C=N/OCc1c(Cl)cccc1Cl | inactive
4 | O=C(Nc1ccc(F)c([N+](=O)[O-])c1)Nc1cccc2c(O)cccc12 | inactive
5 | COc1ccc(/C=N/c2ccc(O)cc2)cc1 | inactive
6 | Clc1ccc(-c2csc(Nc3ccccc3)n2)cc1 | inactive
7 | Cc1csc(-c2nc(-c3ccc(Cl)cc3)no2)c1Cl | inactive
8 | O=[N+]([O-])c1ccccc1/N=C/c1ccc2c(c1)OCO2 | inactive

Target: T2, Beta-adrenergic receptor kinase 1 (Homo sapiens, UniProt P25098)
T2 sequence (P25098 whole entry): T1 sequence (whole entry)
Test: Inhibition of Beta-adrenergic receptor kinase 1
Method in brief: as §1

Row | SMILES | IC50 [µM]
9 | COC(=O)c1ccc(/C=C/c2ccc([N+](=O)[O-])o2)o1 | 126
10 | CCC(=O)n1nc2c(c1C(C)(C)C)C(=O)c1ccccc1-2 | 563

Target: T1, Beta-adrenergic receptor kinase 1 (Homo sapiens)
Test: Inhibition of Beta-adrenergic receptor kinase 1 at 1 mM
Method in brief: as §1

Row | SMILES | inhibition [%]
11 | COC(=O)c1ccc(/C=C/c2ccc([N+](=O)[O-])o2)o1 | 88.4
12 | O=C(NCc1ccco1)c1ccc([N+](=O)[O-])o1 | 37.7
13 | NC(=O)c1ncn([C@@H]2O[C@@H](CO)[C@H](O)[C@@H]2O)n1 | 0
14 | COC(=O)c1sccc1Oc1ccc(C(F)(F)F)cc1NC=C(C#N)C#N | 28.8
15 | O=C1C(O)=C(O)O[C@H]1C1COC2(CCCCC2)O1 (stereo not given in full) | 20.4
16 | CC(=O)CC(=O)Nc1cc(C(C)(C)C)sc1C(N)=O | 37.3
17 | Cc1ccc(Cl)cc1NCN1C(=O)CNC1=S | 26.5
18 | CCC(=O)n1nc2c(c1C(C)(C)C)C(=O)c1ccccc1-2 | 52.7
19 | CC(C)COC(=O)CSc1nc2c(c(=O)[nH]c(=O)n2C)n1C | 0
20 | Nc1nc(O)c2ncn([C@H]3O[C@@H]4COP(=O)(O)O[C@H]4[C@H]3O)c2n1 | 24.2
21 | O=C1C(O)=C(O)O[C@@H]1C1COC2(CCCCC2)O1 (stereo not given in full) | 0
22 | CCOC(=O)c1cnc2c(C(F)(F)F)cccc2c1O | 20.1
23 | Oc1nnc(Cc2ccc(-c3ccccc3Cl)o2)c2ccccc12 | 67.3

Target: cAMP-dependent protein kinase (PKA) (Homo sapiens) (UniProt P22694+P17612+P22612)
Test: Inhibition of Protein kinase A (PKA) at 1 mM
Type: functional
Method in brief: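 Colorimetric kit assay of PKA (final 87 units/μL) with dye-linked kemptide substrate (LRRASLG). Incubated 30 min at 30 °C. Phosphorylated substrate captured on affinity membrane, eluted, read at OD 570 nm. PKI5-24 was the positive control.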

Row | SMILES | inhibition [%]
24 | COC(=O)c1ccc(/C=C/c2ccc([N+](=O)[O-])o2)o1 | 1.8
25 | CCC(=O)n1nc2c(c1C(C)(C)C)C(=O)c1ccccc1-2 | -2.2

Reference: ChEMBL document CHEMBL1135415, “Rational design and evaluation of new lead compound structures for selective betaARK1 inhibitors” (J Med Chem, 2002)
